ChEMBL document CHEMBL4145619, “Computer-Assisted Discovery of Retinoid X Receptor Modulating Natural Products and Isofunctional Mimetics” (J Med Chem, 2018)
Activity calls are given as the source filed them. The calls are words filed in the database; no cut-off is given here.

Legend:
Format in all cases: cell-based
[1] = target: T1, Retinoic acid receptor RXR-alpha (Homo sapiens) (UniProt P19793); test: Transactivation of human Gal4-fused RXRalpha LBD expressed in HEK293T cells at 50 uM after 12 to 14 hrs by dual-glo luciferase assay
T1 sequence (whole entry): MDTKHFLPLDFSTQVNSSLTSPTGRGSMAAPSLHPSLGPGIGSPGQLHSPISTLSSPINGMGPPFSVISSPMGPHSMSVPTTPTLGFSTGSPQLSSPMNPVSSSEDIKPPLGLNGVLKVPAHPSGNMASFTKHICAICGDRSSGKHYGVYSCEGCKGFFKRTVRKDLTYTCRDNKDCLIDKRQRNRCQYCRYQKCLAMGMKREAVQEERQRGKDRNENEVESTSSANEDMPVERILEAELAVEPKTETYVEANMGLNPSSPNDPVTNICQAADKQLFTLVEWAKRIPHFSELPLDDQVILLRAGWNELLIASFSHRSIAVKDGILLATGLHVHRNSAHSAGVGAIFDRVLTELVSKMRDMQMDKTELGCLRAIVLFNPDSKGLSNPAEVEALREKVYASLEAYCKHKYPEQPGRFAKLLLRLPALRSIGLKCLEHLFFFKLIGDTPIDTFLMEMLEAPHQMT

[2] = target: T2, Retinoic acid receptor RXR-alpha (Homo sapiens, UniProt P19793); test: Transactivation of human Gal4-fused RXRalpha LBD expressed in HEK293T cells after 12 to 14 hrs by dual-glo luciferase assay
T2 sequence (P19793 whole entry): T1 sequence (whole entry)
Outline: (§1)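 Gal4-hybrid reporter gene assay in HEK293T cells with the RXRα, RXRβ or RXRγ construct. Dose–response curves give EC50 and fold activation as mean ± SEM from n ≥ 4 independent experiments in duplicate.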

[3] = target: T1, Retinoic acid receptor RXR-alpha (Homo sapiens); test: Transactivation of human Gal4-fused RXRalpha LBD expressed in HEK293T cells after 12 to 14 hrs by dual-glo luciferase assay relative to bexarotene
[4] = target: T3, Retinoic acid receptor RXR-beta (Homo sapiens, UniProt P28702); test: Transactivation of human Gal4-fused RXRbeta LBD expressed in HEK293T cells after 12 to 14 hrs by dual-glo luciferase assay; outline: as §1
T3 sequence (P28702 whole entry): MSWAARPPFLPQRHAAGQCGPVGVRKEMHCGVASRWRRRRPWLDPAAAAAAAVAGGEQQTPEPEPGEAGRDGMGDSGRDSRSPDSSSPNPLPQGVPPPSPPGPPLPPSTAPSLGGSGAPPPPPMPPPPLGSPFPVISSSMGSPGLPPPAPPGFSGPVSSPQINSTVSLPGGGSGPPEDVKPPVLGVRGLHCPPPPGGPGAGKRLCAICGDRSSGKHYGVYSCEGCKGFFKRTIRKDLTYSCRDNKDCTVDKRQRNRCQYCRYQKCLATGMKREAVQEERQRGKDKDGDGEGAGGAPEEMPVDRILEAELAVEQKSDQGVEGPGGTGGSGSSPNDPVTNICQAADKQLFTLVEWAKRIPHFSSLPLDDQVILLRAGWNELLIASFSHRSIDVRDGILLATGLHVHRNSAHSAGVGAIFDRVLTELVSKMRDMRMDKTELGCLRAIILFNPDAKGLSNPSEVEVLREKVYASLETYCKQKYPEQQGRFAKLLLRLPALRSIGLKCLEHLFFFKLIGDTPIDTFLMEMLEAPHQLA

[5] = target: T4, Retinoic acid receptor RXR-beta (Homo sapiens) (UniProt P28702); test: Transactivation of human Gal4-fused RXRbeta LBD expressed in HEK293T cells after 12 to 14 hrs by dual-glo luciferase assay relative to bexarotene
T4 sequence (whole entry): T3 sequence (P28702 whole entry)

[6] = target: T5, Retinoic acid receptor RXR-gamma (Homo sapiens, UniProt P48443); test: Transactivation of human Gal4-fused RXRgamma LBD expressed in HEK293T cells after 12 to 14 hrs by dual-glo luciferase assay; outline: as §1
T5 sequence (P48443 whole entry): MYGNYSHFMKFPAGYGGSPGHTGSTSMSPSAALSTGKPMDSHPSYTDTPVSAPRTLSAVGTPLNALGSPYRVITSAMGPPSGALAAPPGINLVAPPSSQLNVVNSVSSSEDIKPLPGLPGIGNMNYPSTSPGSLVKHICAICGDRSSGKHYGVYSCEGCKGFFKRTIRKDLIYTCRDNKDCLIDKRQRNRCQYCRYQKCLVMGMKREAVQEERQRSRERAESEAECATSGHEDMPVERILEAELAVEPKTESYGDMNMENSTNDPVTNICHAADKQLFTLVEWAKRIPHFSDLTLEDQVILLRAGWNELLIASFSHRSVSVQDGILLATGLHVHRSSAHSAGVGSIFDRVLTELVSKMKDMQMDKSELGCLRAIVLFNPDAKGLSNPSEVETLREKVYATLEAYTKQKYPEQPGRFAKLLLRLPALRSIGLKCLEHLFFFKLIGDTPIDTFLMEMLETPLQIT

[7] = target: T6, Retinoic acid receptor RXR-gamma (Homo sapiens) (UniProt P48443); test: Transactivation of human Gal4-fused RXRgamma LBD expressed in HEK293T cells after 12 to 14 hrs by dual-glo luciferase assay relative to bexarotene
T6 sequence (whole entry): T5 sequence (P48443 whole entry)

[8] = target: T4, Retinoic acid receptor RXR-beta (Homo sapiens); test: Transactivation of human Gal4-fused RXRbeta LBD expressed in HEK293T cells at 50 uM after 12 to 14 hrs by dual-glo luciferase assay
[9] = target: T6, Retinoic acid receptor RXR-gamma (Homo sapiens); test: Transactivation of human Gal4-fused RXRgamma LBD expressed in HEK293T cells at 50 uM after 12 to 14 hrs by dual-glo luciferase assay
[10] = target: T7, Retinoid X receptor (Homo sapiens) (UniProt P28702+P48443+P19793); test: Transactivation of RXR in human HepG2 cells assessed as induction of ABCA1 mRNA expression at 10 uM after 8 hrs by qRT-PCR analysis
Outline: (§2)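 HepG2 cells were treated and ABCA1 or ApoE mRNA levels measured. Results are given as mean fold induction versus 0.1% DMSO vehicle ± SEM, n = 3. Significance was set at p < 0.05, 0.01 or 0.001.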

[11] = target: T7, Retinoid X receptor (Homo sapiens); test: Transactivation of RXR in human HepG2 cells assessed as induction of apoE mRNA expression at 10 uM after 8 hrs by qRT-PCR analysis; outline: as §2
[12] = target: T1, Retinoic acid receptor RXR-alpha (Homo sapiens); test: Transactivation of human Gal4-fused RXRalpha LBD expressed in HEK293T cells at 30 uM after 12 to 14 hrs by dual-glo luciferase assay
Outline: (§3)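 Single-concentration selectivity profiling in Gal4-hybrid reporter gene assays in HEK293T cells. Each nuclear receptor construct (RAR, PPAR, LXR, FXR, CAR, VDR, PXR, RXR) was tested at 30 μM.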

[13] = target: T8, Peroxisome proliferator-activated receptor gamma (Homo sapiens) (UniProt P37231); test: Transactivation of human Gal4-fused PPARgamma LBD expressed in HEK293T cells at 30 uM after 12 to 14 hrs by dual-glo luciferase assay; outline: as §3
T8 sequence (whole entry): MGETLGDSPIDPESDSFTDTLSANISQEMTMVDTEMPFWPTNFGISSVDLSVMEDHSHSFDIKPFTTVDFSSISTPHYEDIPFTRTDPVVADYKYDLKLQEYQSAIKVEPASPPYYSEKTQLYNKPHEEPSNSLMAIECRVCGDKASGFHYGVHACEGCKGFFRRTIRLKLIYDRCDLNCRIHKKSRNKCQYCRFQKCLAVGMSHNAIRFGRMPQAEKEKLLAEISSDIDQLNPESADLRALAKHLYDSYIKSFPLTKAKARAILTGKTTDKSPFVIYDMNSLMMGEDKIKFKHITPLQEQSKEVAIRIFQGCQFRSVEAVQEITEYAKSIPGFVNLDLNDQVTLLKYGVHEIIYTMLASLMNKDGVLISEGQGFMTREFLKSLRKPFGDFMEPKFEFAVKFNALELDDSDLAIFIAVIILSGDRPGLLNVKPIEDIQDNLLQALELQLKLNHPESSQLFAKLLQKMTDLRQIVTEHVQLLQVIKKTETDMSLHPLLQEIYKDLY

HepG2 = test: Cytotoxicity against human HepG2 cells assessed as reduction in cell viability up to 100 uM after 48 hrs by WST1 assay; details: hepg2, 48 h
[14] = target: T7, Retinoid X receptor (Homo sapiens); test: Transactivation of RXR in human HepG2 cells assessed as induction of ABCA1 mRNA expression at 30 uM after 8 hrs by qRT-PCR analysis; outline: as §2
[15] = target: T7, Retinoid X receptor (Homo sapiens); test: Transactivation of RXR in human HepG2 cells assessed as induction of apoE mRNA expression at 30 uM after 8 hrs by qRT-PCR analysis; outline: as §2

## CCC(C)[C@@H]1C(=O)/C(=C(/O)[C@@H]2[C@@H]3[C@H](C)C[C@H](C)C[C@@H]3C=C[C@@H]2[C@]2(C)O[C@H]2C)C(=O)N1C (some centres undefined)
[1]
  Activity: inactive

## Cc1ccc(-n2c(C)c(C)c3c2CCC(F)(F)C3)cc1O
[2]
  EC50: 23.6 µM
[3]
  fold change (FC): 26
[4]
  EC50: 13.9 µM
[5]
  fold change (FC): 30
[6]
  EC50: 27.2 µM
[7]
  fold change (FC): 11

## Cc1c2c(n(C[C@H]3CC[C@H](C(=O)O)CC3)c1C)CCC(F)(F)C2
[2]
  EC50: 24 µM
[3]
  fold change (FC): 69
[4]
  EC50: 27.1 µM
[5]
  fold change (FC): 99
[6]
  EC50: 50 µM
[7]
  fold change (FC): 18

## Cc1ccc(C)n1C(CC1CCCC1)C(=O)O (centres undefined)
[1]
  Activity: inactive
[8]
  Activity: inactive
[9]
  Activity: inactive

## Cc1c2c(n(-c3ccc(CC(=O)O)cc3)c1C)CCC(F)(F)C2
[3]
  fold change (FC): 69
[5]
  fold change (FC): 121
[7]
  fold change (FC): 44
[10]
  Activity: Active
[11]
  Activity: Active

## CC(C)=C(C)c1ccc(-c2cnc(CCC(=O)O)o2)cc1
[2]
  EC50: 8 µM
[3]
  fold change (FC): 2.8
[4]
  EC50: 16 µM
[5]
  fold change (FC): 3.2
[6]
  EC50: 14 µM
[7]
  fold change (FC): 2

## Cc1ccc(C)n1-c1ccc(SCC(=O)O)cc1
[2]
  EC50: > 30 µM
[4]
  EC50: > 30 µM
[9]
  Activity: inactive

## C/C=C/c1ccc2c(c1)[C@@H](C)[C@H](c1ccc(O)cc1)O2
[1]
  Activity: inactive

## Cc1c2c(n(-c3ccc(CCCC(=O)O)cc3)c1C)CCC(F)(F)C2
[2]
  EC50: 9.1 µM
[3]
  fold change (FC): 56
[4]
  EC50: 2.2 µM
[5]
  fold change (FC): 64
[6]
  EC50: 2.5 µM
[7]
  fold change (FC): 7

## CC(C)c1ccc2c(c1)CC[C@H]1[C@](C)(C(=O)O)CCC[C@]21C [DEHYDROABIETIC ACID]
[12]
  Activity: Active
[2]
  EC50: 42 µM
[3]
  fold change (FC): 9
[4]
  EC50: 42 µM
[5]
  fold change (FC): 6
[6]
  EC50: 42 µM
[7]
  fold change (FC): 6
[13]
  Activity: Active
HepG2
  Activity: Toxic
[14]
  Activity: Active
[15]
  Activity: Active

## Cc1ccc(C)n1-c1ccc(CCCC(=O)O)cc1
[2]
  EC50: 4.3 µM
[3]
  fold change (FC): 31
[4]
  EC50: 6.6 µM
[5]
  fold change (FC): 48
[6]
  EC50: 24.8 µM
[7]
  fold change (FC): 11

## C=C[C@@]1(C)CC[C@H]2C(=CC[C@@H]3[C@]2(C)CCC[C@@]3(C)C(=O)O)C1 [ISOPIMARIC ACID]
[12]
  Activity: Active
[2]
  EC50: 26 µM
[3]
  fold change (FC): 13
[4]
  EC50: 32 µM
[5]
  fold change (FC): 7
[6]
  EC50: 33 µM
[7]
  fold change (FC): 7
HepG2
  Activity: Toxic
[14]
  Activity: Active
[15]
  Activity: Active
